Source: ChEMBL document CHEMBL4364254 (J Med Chem, 2019)

Species: Homo sapiens
Test: Selectivity ratio of Ki for displacement of [3H]CP55940 from human CB2 receptor expressed in HEK293 cell membranes to Ki for displacement of [3H]CP55940 from human CB1 receptor expressed in HEK293 cell membranes
Method in brief: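 Competitive displacement of [3H]CP55940 from membranes of HEK cells overexpressing human CB1 or human CB2. A Ki was determined at each receptor, and selectivity was expressed as Ki(CB2)/Ki(CB1). Ki values are means of three to six independent measurements.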

First: O=C(NC1CCN(c2ncnc3c2nc(-c2ccccc2Cl)n3-c2ccc(Cl)cc2)CC1)N1CCCCC1
Second: CC1(NS(=O)(=O)NC2CCCCC2)CCN(c2ncnc3c2nc(-c2ccccc2Cl)n3-c2ccc(Cl)cc2)CC1
The Ratio Ki of the first is higher: 330 for the first, 82 for the second.

Going from CC1(NC(=O)NCc2ccccc2F)CCN(c2ncnc3c2nc(-c2ccccc2Cl)n3-c2ccc(Cl)cc2)CC1 to CCCN(CC(F)(F)F)C(=O)NC1CCN(c2ncnc3c2nc(-c2ccccc2Cl)n3-c2ccc(Cl)cc2)CC1, the Ratio Ki rises from 73 to 2500.

Target: Cannabinoid receptor 1 (Homo sapiens, UniProt P21554)
Sequence (P21554 whole entry): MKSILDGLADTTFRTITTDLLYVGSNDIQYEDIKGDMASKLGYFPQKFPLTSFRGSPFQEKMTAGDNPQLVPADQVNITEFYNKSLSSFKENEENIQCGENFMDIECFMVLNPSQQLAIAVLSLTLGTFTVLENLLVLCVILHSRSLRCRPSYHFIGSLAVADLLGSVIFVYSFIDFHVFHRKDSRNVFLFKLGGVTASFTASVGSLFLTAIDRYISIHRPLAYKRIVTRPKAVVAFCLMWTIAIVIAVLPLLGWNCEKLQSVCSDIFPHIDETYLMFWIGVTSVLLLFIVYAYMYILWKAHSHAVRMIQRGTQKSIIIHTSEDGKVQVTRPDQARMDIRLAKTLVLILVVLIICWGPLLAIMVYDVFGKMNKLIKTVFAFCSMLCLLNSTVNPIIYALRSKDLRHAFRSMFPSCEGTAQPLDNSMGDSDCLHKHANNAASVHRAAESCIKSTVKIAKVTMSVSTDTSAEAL
Test: Displacement of [3H]CP55940 from human CB1 receptor expressed in HEK293 cell membranes
Method in brief: (§1)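 Competition binding against [3H]CP55940 in membranes from HEK cells overexpressing human CB1 or CB2. Ki values are derived from displacement, and the same membrane format is used for both receptors. Values are averages of three to six independent measurements.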

CC1(NC(=O)NC2CCCCC2)CCN(c2ncnc3c2nc(-c2ccccc2Cl)n3-c2ccc(Cl)cc2)CC1 and CC1(NC(=O)NC2CCC(F)(F)CC2)CCN(c2ncnc3c2nc(-c2ccccc2Cl)n3-c2ccc(Cl)cc2)CC1 are within 1.5-fold of each other in Ki: 13 nM for the first, 17 nM for the second.

O=C(NC1CCN(c2ncnc3c2nc(-c2ccccc2Cl)n3-c2ccc(Cl)cc2)CC1)N1CCCCC1 and O=C(NC1CCCCC1)NC1CCN(c2ncnc3c2nc(-c2ccccc2Cl)n3-c2ccc(Cl)cc2)CC1 are within 1.5-fold of each other in Ki: 1.2 nM for the first, 1.4 nM for the second.

Compared with CC1(NC(=O)Nc2ccc(OC(F)F)nc2)CCN(c2ncnc3c2nc(-c2ccccc2Cl)n3-c2ccc(Cl)cc2)CC1, CC1(NC(=O)Nc2ccc(F)cc2F)CCN(c2ncnc3c2nc(-c2ccccc2Cl)n3-c2ccc(Cl)cc2)CC1 is 14-fold lower in Ki: 81 nM for the first, 6 nM for the second. The second binds more tightly here.

Compared with O=C(NCC1CCCCC1)NC1CCN(c2ncnc3c2nc(-c2ccccc2Cl)n3-c2ccc(Cl)cc2)CC1, O=C(NCC1CCC(F)(F)CC1)NC1CCN(c2ncnc3c2nc(-c2ccccc2Cl)n3-c2ccc(Cl)cc2)CC1 is 29-fold higher in Ki: 0.9 nM for the first, 26 nM for the second. The first binds more tightly here.

First: O=C(NCC1CCCCC1)NC1CCN(c2ncnc3c2nc(-c2ccccc2Cl)n3-c2ccc(C(F)(F)F)nc2)CC1
Second: O=C(NC1CCN(c2ncnc3c2nc(-c2ccccc2Cl)n3-c2ccc(Cl)cc2)CC1)NC1(C(F)(F)F)CCCC1
The Ki of the first is 120-fold higher: 730 nM for the first, 6.3 nM for the second. The second binds more tightly here.

Compared with CC1(NC(=O)Nc2ccccc2F)CCN(c2ncnc3c2nc(-c2ccccc2Cl)n3-c2ccc(Cl)cc2)CC1, CC1(NC(=O)NCc2ccccc2F)CCN(c2ncnc3c2nc(-c2ccccc2Cl)n3-c2ccc(Cl)cc2)CC1 is 3.8-fold higher in Ki: 4 nM for the first, 15 nM for the second.

Going from CC1(NS(=O)(=O)NC2CCCCC2)CCN(c2ncnc3c2nc(-c2ccccc2Cl)n3-c2ccc(Cl)cc2)CC1 to CC1(NC(=O)NC2CCN(c3ncnc4c3nc(-c3ccccc3Cl)n4-c3ccc(Cl)cc3)CC2)CCC(F)(F)CC1, the Ki falls from 9 nM to 5 nM (1.8-fold). The second binds more tightly here.

CCCN(CC(F)(F)F)C(=O)NC1CCN(c2ncnc3c2nc(-c2ccccc2Cl)n3-c2ccc(Cl)cc2)CC1 showed a Ki of 1.1 nM.

Target: Cannabinoid receptor 2 (Homo sapiens, UniProt P34972)
Sequence (P34972 whole entry): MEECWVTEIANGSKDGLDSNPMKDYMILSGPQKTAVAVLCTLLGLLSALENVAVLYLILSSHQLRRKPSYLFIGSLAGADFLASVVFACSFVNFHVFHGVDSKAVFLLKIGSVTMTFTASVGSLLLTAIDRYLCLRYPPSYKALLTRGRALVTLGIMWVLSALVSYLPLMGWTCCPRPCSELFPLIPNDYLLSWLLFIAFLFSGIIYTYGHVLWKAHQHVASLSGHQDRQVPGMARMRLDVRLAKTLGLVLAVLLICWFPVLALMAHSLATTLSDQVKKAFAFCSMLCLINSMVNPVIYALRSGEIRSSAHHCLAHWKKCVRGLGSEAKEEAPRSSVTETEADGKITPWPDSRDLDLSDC
Test: Displacement of [3H]CP55940 from human CB2 receptor expressed in HEK293 cell membranes
Method in brief: as §1

Compared with O=C(NC1CCCC1)NC1CCN(c2ncnc3c2nc(-c2ccccc2Cl)n3-c2ccc(Cl)cc2)CC1, O=C(NC1CCCCC1)NC1CCN(c2ncnc3c2nc(-c2ccccc2Cl)n3-c2ccc(Cl)cc2)CC1 is lower in Ki: over 10 µM for the first, 4.6 µM for the second. The second binds more tightly here.

CC1(NC(=O)NC2CCCCC2)CCN(c2ncnc3c2nc(-c2ccccc2Cl)n3-c2ccc(Cl)cc2)CC1 and CC1(NC(=O)NC2CCC(F)(F)CC2)CCN(c2ncnc3c2nc(-c2ccccc2Cl)n3-c2ccc(Cl)cc2)CC1 cannot be ordered by Ki: over 10 µM for the first, over 10 µM for the second.

Going from O=C(NC1CCN(c2ncnc3c2nc(-c2ccccc2Cl)n3-c2ccc(Cl)cc2)CC1)N1CCCCC1 to O=C(NCC1CCCCC1)NC1CCN(c2ncnc3c2nc(-c2ccccc2Cl)n3-c2ccc(Cl)cc2)CC1, the Ki rises from 0.4 µM to 7.6 µM (19-fold). The first binds more tightly here.

Compared with CCCN(C)C(=O)NC1CCN(c2ncnc3c2nc(-c2ccccc2Cl)n3-c2ccc(Cl)cc2)CC1, COCCN(C)C(=O)NC1CCN(c2ncnc3c2nc(-c2ccccc2Cl)n3-c2ccc(Cl)cc2)CC1 is 3.7-fold higher in Ki: 0.63 µM for the first, 2.3 µM for the second.

CC1(NC(=O)Nc2ccc(OC(F)F)nc2)CCN(c2ncnc3c2nc(-c2ccccc2Cl)n3-c2ccc(Cl)cc2)CC1 and CC1(NC(=O)Nc2ccc(F)cc2F)CCN(c2ncnc3c2nc(-c2ccccc2Cl)n3-c2ccc(Cl)cc2)CC1 cannot be ordered by Ki: over 10 µM for the first, over 10 µM for the second.

First: O=C(NCc1ccccc1F)NC1CCN(c2ncnc3c2nc(-c2ccccc2Cl)n3-c2ccc(Cl)cc2)CC1
Second: CC1(NC(=O)NCc2ccccc2F)CCN(c2ncnc3c2nc(-c2ccccc2Cl)n3-c2ccc(Cl)cc2)CC1
The Ki of the first is 5-fold lower: 0.22 µM for the first, 1.1 µM for the second.

Compared with CC(C)CN(C)C(=O)NC1CCN(c2ncnc3c2nc(-c2ccccc2Cl)n3-c2ccc(Cl)cc2)CC1, CCCN(CC(F)(F)F)C(=O)NC1CCN(c2ncnc3c2nc(-c2ccccc2Cl)n3-c2ccc(Cl)cc2)CC1 is 4.7-fold higher in Ki: 0.6 µM for the first, 2.8 µM for the second. The first binds more tightly here.

Going from CC1(NC(=O)Nc2ccccc2F)CCN(c2ncnc3c2nc(-c2ccccc2Cl)n3-c2ccc(Cl)cc2)CC1 to CC1(NC(=O)NC2CCN(c3ncnc4c3nc(-c3ccccc3Cl)n4-c3ccc(Cl)cc3)CC2)CCC(F)(F)CC1, the Ki falls from over 10 µM to 7.5 µM.

Going from CC1(NS(=O)(=O)NC2CCCCC2)CCN(c2ncnc3c2nc(-c2ccccc2Cl)n3-c2ccc(Cl)cc2)CC1 to O=C(NCC1CCCC1)NC1CCN(c2ncnc3c2nc(-c2ccccc2Cl)n3-c2ccc(Cl)cc2)CC1, the Ki rises from 0.74 µM to 3.2 µM (4.3-fold). The first binds more tightly here.

O=C(NC1CCN(c2ncnc3c2nc(-c2ccccc2Cl)n3-c2ccc(Cl)cc2)CC1)NC1(C(F)(F)F)CCCC1 and O=C(NCC1CCC(F)(F)CC1)NC1CCN(c2ncnc3c2nc(-c2ccccc2Cl)n3-c2ccc(Cl)cc2)CC1 cannot be ordered by Ki: over 10 µM for the first, over 10 µM for the second.

System: not listed separately
Test: Half life in Sprague-Dawley rat plasma at 1 mg/kg, po by LC-MS/MS analysis
Format: ADME, organism-based

O=C(Nc1ccc(F)cc1F)NC1CCN(c2ncnc3c2nc(-c2ccccc2Cl)n3-c2ccc(Cl)cc2)CC1 showed a half-life of 720 min.

System: not listed separately
Test: Cmax in C57BL6 mouse plasma at 0.3 mg/kg, po measured at 1 hr post dose by LC-MS/MS analysis
Format: ADME, organism-based
Set-up: dose 0.3 mg/kg, route oral
Method in brief: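 Female C57BL6 mice, 8 weeks old, received a single oral dose of 0.3 mg/kg in 1% NMP/0.3% Tween 80 in 0.5% Na-CMC. […] Maximum observed concentrations are reported; plasma clearance and half-life come from PK analysis.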

For O=C(Nc1ccc(F)cc1F)NC1CCN(c2ncnc3c2nc(-c2ccccc2Cl)n3-c2ccc(Cl)cc2)CC1, the Cmax was 1230 ng/mL.
